One experiment deals with HT-29. As to the kind of experiment: Antiproliferative activity against human HT-29 cells assessed as cell growth inhibition after 48 hrs by sulforhodamine B assay. It is filed as functional, cell-based. The note with it: HT-29, 48 h. An outline of the steps: (§1)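 NCI-style SRB screen with minor changes. Cells seeded per well in DMEM with 5% FBS: HT-29 4.0 x 10^3, M21 3.0 x 10^3, MCF-7 2.5 x 10^3, HT-1080 2.5 x 10^3. After 24 h, serially diluted drug was added at 50 µM to 1 nM final, DMSO <0.5%, for 48 h. Fixed with cold TCA, stained with SRB, read at 530–568 nm against plates fixed on treatment day. At least two experiments in triplicate, CV <10%.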

The test system of experiment [1] is M21. As to the kind of experiment: Antiproliferative activity against human M21 cells assessed as cell growth inhibition after 48 hrs by sulforhodamine B assay. It is filed as functional, cell-based. The note with it: M21, 48 h. In short, it runs like this: as §1
The next experiment relates to MCF7. The experiment is described as follows: Antiproliferative activity against human MCF7 cells assessed as cell growth inhibition after 48 hrs by sulforhodamine B assay. The note with it: MCF7, 48 h. In kind it is functional, cell-based. An outline of the steps:
as §1

The nature of experiment [2]: Antiproliferative activity against human HT1080 cells assessed as cell growth inhibition after 48 hrs by sulforhodamine B assay. It is filed as functional, cell-based. The note with it: HT-1080, 48 h.
In experiment [3] the test system is M21. The experiment is described as follows: Induction of cell cycle arrest in human M21 cells assessed as cells accumulation at subG1 phase at 10 nM after 24 hrs by flow cytometry (reference value: 1.2%). In kind it is functional.
Experiment [4] deals with M21. As to the kind of experiment: Induction of cell cycle arrest in human M21 cells assessed as cells accumulation at G0/G1 phase at 10 nM after 24 hrs by flow cytometry (reference value: 54.5%). It is filed as functional.
The subject of experiment [5] is M21. As to the kind of experiment: Induction of cell cycle arrest in human M21 cells assessed as cells accumulation at S phase at 10 nM after 24 hrs by flow cytometry (reference value: 22.2%). In kind it is functional.
The subject of experiment [6] is M21. The experiment is described as follows: Induction of cell cycle arrest in human M21 cells assessed as cells accumulation at G2/M phase at 10 nM after 24 hrs by flow cytometry (reference value: 22.1%). In kind it is functional.
Experiment [7] has as its target T1, Tubulin beta (Homo sapiens) (UniProt P68371+Q9H4B7+Q13509+P04350+Q3ZCM7+P07437+Q13885+Q9BVA1+Q9BUF5+A6NNZ2). The experiment is described as follows: Inhibition of N,N-ethylene-bis(iodoacetamide) binding to Tubulin beta colchicines-binding site in human M21 cells assessed as adduct formation at 410 nM by Western blot analysis. It is filed as cell-based.
The target of experiment [8] is T1, Tubulin beta (Homo sapiens). As to the kind of experiment: Inhibition of N,N-ethylene-bis(iodoacetamide) binding to Tubulin beta colchicines-binding site in human M21 cells assessed as adduct formation at 910 nM by Western blot analysis. In kind it is cell-based.
The target is the same in experiment [9]. As to the kind of experiment: Inhibition of N,N-ethylene-bis(iodoacetamide) binding to Tubulin beta colchicines-binding site in human M21 cells assessed as adduct formation at 2500 nM by Western blot analysis. In kind it is cell-based.
Experiment [10] relates to M21. The experiment is described as follows: Induction of microtubule depolymerization and cytoskeleton disruption in human M21 cells at 10 nM after 16 hrs by immunofluorescence assay.
Experiment [11] concerns the target T1, Tubulin beta (Homo sapiens). As to the kind of experiment: Inhibition of N,N-ethylene-bis(iodoacetamide) binding to Tubulin beta colchicines-binding site in human M21 cells assessed as adduct formation at 100000 nM by Western blot analysis. In kind it is cell-based.

Here are results for 14 molecules from ChEMBL document CHEMBL3588763, “Styryl-N-phenyl-N'-(2-chloroethyl)ureas and styrylphenylimidazolidin-2-ones as new potent microtubule-disrupting agents using combretastatin A-4 as model” (Eur J Med Chem, 2015).

Structures are written as SMILES. Active and inactive are the calls of the source. The rule behind the calls is not given here.

Regarding `O=C(NCCCl)Nc1ccc(/C=C/c2cccc(Cl)c2)cc1`, the IC50 was 12 µM with HT-29, over 20 µM in the experiment with M21 [1], 20 µM with MCF7 and over 20 µM in experiment [2].

On to `CCNC(=O)Nc1ccc(/C=C\c2cc(C)cc(C)c2)cc1`, for which the IC50 was 11 µM in the experiment on HT-29, 16 µM in the experiment with M21 [1], 17 µM in the experiment on MCF7 and 15 µM in experiment [2].

For `CCNC(=O)Nc1ccc(/C=C\c2cccc(Cl)c2)cc1`, the IC50 in the experiment with HT-29 is 26 µM; in the experiment with M21 [1] it was 35 µM; in the experiment with MCF7, 32 µM; in [2], 31 µM.

For `O=C1NCCN1c1ccc(/C=C/c2cccc(Cl)c2)cc1`, the IC50 in the experiment with HT-29 is 17 µM; with M21 [1], 19 µM; in the experiment with MCF7 it was 20 µM; in experiment [2], over 20 µM.

`COc1cc(/C=C\c2ccc(N3CCNC3=O)cc2)cc(OC)c1OC`: the IC50 came to 0.0017 µM in the experiment with HT-29, 0.0024 µM with M21 [1], 0.0026 µM with MCF7 and 0.0023 µM in experiment [2]. The Activity with M21 [3] is on record as 5.1%; with M21 [4], 4.2%; in the experiment on M21 [5], 6.1%; with M21 [6] it was 84.6%. For the same molecule, the inhibition result in experiment [7], in [8] and in experiment [9] was “Active” in each case. In the experiment with M21 [10], the outcome was Active.

For `CCNC(=O)Nc1ccc(/C=C/c2cc(OC)c(OC)c(OC)c2)cc1`, the IC50 in the experiment on HT-29 is 12 µM; in the experiment with M21 [1], 29 µM; with MCF7, 17 µM; in experiment [2] it was 16 µM.

Regarding `COc1ccc(/C=C\c2cc(OC)c(OC)c(OC)c2)cc1O` [COMBRETASTATIN A4], the figures for the IC50 in the experiment on HT-29, in the experiment with M21 [1] and in the experiment with MCF7 were 0.56 µM, 0.0016 µM and 0.0021 µM, respectively. In addition, the Activity was determined as 7.5% in the experiment with M21 [3], 4.5% in the experiment with M21 [4], 6.6% in the experiment on M21 [5] and 91.4% with M21 [6]. In addition, the outcome with M21 [10] was Active.

With `COc1cc(/C=C/c2ccc(NC(=O)NCCCl)cc2)cc(OC)c1OC`, the concentration for half-maximal inhibition (IC50) in the experiment with HT-29 is 9.5 µM; with M21 [1] it was over 20 µM; with MCF7 it was 20 µM; in [2], over 20 µM.

Turning to `Cc1cc(C)cc(/C=C/c2ccc(N3CCNC3=O)cc2)c1`, the IC50 was 14 µM in the experiment with HT-29, 17 µM with M21 [1], 16 µM in the experiment with MCF7 and over 20 µM in [2].

For the molecule `COc1cc(/C=C/c2ccc(N3CCNC3=O)cc2)cc(OC)c1OC`, the IC50 in the experiment with HT-29 stood at 0.37 µM; in the experiment on M21 [1], 0.55 µM; with MCF7, 0.54 µM; in experiment [2] it was 0.4 µM. Besides, the inhibition entry in experiment [11] was “Active”.

With `Cc1cc(C)cc(/C=C/c2ccc(NC(=O)NCCCl)cc2)c1`, the IC50 with HT-29 is 11 µM; with M21 [1] it was over 20 µM; in the experiment on MCF7, 19 µM; in experiment [2], over 20 µM.

With `CCNC(=O)Nc1ccc(/C=C/c2cccc(Cl)c2)cc1`, the IC50 with HT-29 is over 20 µM; with M21 [1], over 20 µM; in the experiment on MCF7 it was 20 µM; in experiment [2], over 20 µM.

Regarding `CCNC(=O)Nc1ccc(/C=C/c2cc(C)cc(C)c2)cc1`, the IC50 in the experiment with HT-29 is over 20 µM; with M21 [1] it was over 20 µM; in the experiment on MCF7 it was 20 µM; in experiment [2], over 20 µM.

Turning to `CCNC(=O)Nc1ccc(/C=C\c2cc(OC)c(OC)c(OC)c2)cc1`, the IC50 in the experiment on HT-29 worked out at 21 µM; in the experiment with M21 [1], 21 µM; in the experiment with MCF7, 21 µM; in experiment [2], 29 µM.
